PglD inh: inhibitors of Campylobacter jejuni PglD acetyltransferase; purified PglD enzyme, DTNB colorimetric CoA detection; inhibition, % at 12.5 µM; hit rate 0.098% among 360,000; AID 602405; in the data active means inhibition above about 16%, passing the limit was not always enough
RAD52 inh: blocks human RAD52 DNA annealing | recombinant RAD52 DNA annealing, FRET fluorescence | inhibition, % at 18.7 µM | hit rate 0.46% among 360,000;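 active means every replicate showing at least 50% inhibition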
Target sequence (P43351 whole entry, looked up): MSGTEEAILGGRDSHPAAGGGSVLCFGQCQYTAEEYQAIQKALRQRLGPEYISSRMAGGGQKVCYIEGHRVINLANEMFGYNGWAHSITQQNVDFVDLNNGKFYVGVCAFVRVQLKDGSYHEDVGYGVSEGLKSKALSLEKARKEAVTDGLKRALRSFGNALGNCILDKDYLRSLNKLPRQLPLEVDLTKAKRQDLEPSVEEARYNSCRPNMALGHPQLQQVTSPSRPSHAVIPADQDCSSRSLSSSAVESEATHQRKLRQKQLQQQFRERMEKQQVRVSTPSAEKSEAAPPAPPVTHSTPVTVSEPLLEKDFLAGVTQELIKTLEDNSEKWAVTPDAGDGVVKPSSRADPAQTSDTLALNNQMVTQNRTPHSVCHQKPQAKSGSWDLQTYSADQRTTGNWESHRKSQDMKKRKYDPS
RAD54 branch: blocks human RAD54 Holliday junction branch migration. Q92698. FAM/BHQ fluorescence. inhibition, % at 10.4 µM. hit rate 0.14% among 360,000;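 active means mean normalized replicate activity at least 40 and at least half of replicates scoring 40 or more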;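 further: 0% = median of neutral control wells and 100% = median of positive control wells; inhibitors cause a drop in the FAM fluorescence signal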
Cneo AK release: causes C. neoformans cell lysis; AID 651654; hit rate 0.2% among 360,000; lysis activity, % at 15 µM; adenylate kinase release luminescence, 4 h; normalised: neutral wells 0, clomiphene wells 100;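 active means mean lysis activity across replicates of at least 80%, whatever share of replicates individually reach that level; inactive means mean lysis activity below 80%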
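Signal: Adenylate kinase release luminescence | Assay system: Log-phase Cryptococcus neoformans yeast cells | Input: Cells at 5 × 10^6 per mL | Buffer or medium: Fresh YPD growth medium | Compound: Single dose | Schedule: Static 4 h at 37 °C with compound, 1 h detection | Controls: Clomiphene | Read-out: Luminescence rise reflecting yeast cell lysis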
rRNA inh HTS: inhibitors of bacterial rRNA selective over humanized ribosomes; hit rate 1.6% among 350,000; E. coli WT GFP vs humanized-ribosome RFP mutants, fluorescence, 24 h; stronger effect = lower value; DMSO median 0, no signal -100; AID 720706; GFP signal change (wild-type ribosome), % (concentration not given with the values);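 active means significant combined selectivity score with lowered wild-type GFP, culture density cut under 30%, mutant RFP and density less affected; inactive means any of these conditions unmet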
* = called active by the depositor; i = inactive; . = no result shown; ! = not confirmed by another sample. Rows were chosen to be rich in hits. Some 1.9% of all compounds tested hit in one or more screens of this group.

SMILES	PglD inh	RAD52 inh	RAD54 branch	Cneo AK release	rRNA inh HTS
Cc1ccccc1NC(=O)c1ccccc1NC(=O)Cc1cccc2ccccc12	.	-4	.	.	-8
Cc1ccc(/C=N/NC(=O)c2cccc(S(=O)(=O)Nc3cccc(Cl)c3)c2)o1	.	-11	.	.	-21*
CCCC(=O)NC(c1ccc(OC)cc1)c1c(O)ccc2ccccc12 (stereo not given)	4	-17	-3	-1	-27*
COc1cccc(NC(=O)N2[C@@H]3CNC[C@H]2C3c2ccc(/C=C/c3ccccc3)cc2)c1 (stereo not given in full)	.	54*!	.	.	-55
Cc1cc(C)c(O)c(-c2cc(C(=O)NCCc3ccc(S(N)(=O)=O)cc3)[nH]n2)c1	3	-6	4	-1	-33*
Cc1[nH]c2ccccc2c1/C=N/NC(=O)CNC(=O)c1cccs1	.	-16	.	.	.
CC(=O)Nc1nc2ccccc2n1Cc1ccccc1Cl	.	-1	.	.	-23*
CN1CCN(c2ccc(NC(=O)c3sc4ccccc4c3Cl)cc2)CC1	0	32	11	12	-25*
Cc1cc(C)c2nc(N(CCCN(C)C)C(=O)C3=COCCO3)sc2c1	-3	17	6	0	-3
COc1ccc(Cl)cc1NC(=O)NC(C)C	.	4	.	.	5
O=C(C[C@H]1CC[C@H]2[C@@H](COC[C@H](O)CN2C(=O)Nc2cc(Cl)cc(Cl)c2)O1)N1CCOCC1	-1	.	6	-2	i
CN(C)c1cccc(C(=O)NNC(=S)NC2CC3CCC2C3)c1 (stereo not given)	-1	-8	5	4	-24*
CC(C)NC(=O)Nc1ccc2c(c1)C(=O)N([C@H](C)CO)C[C@@H](C)[C@H](CN(C)Cc1ccncc1)OCCCC[C@H](C)O2	.	.	.	.	1
CC(C)(C)C1CCC(OC(=O)C[N+]2(C)CCCC2)CC1 (stereo not given)	.	-4	.	.	7
O=C1[C@H](Cc2ccc(C(F)(F)F)cc2)CCn2cc(nn2)COC[C@@H]2CCCCN12	.	.	.	.	-4
Cc1cc(C)c2cccc(N)c2n1	3	0	-1	0	-23*
C[C@@H]1CCCCO[C@H](CN(C)CC2CC2)[C@H](C)CN([C@@H](C)CO)C(=O)c2cc(NC(=O)c3ccccc3)ccc2O1	6	52*	12	13	-2
CC(C)NC(=O)N1[C@@H](C#N)[C@H](c2ccc(C#CC3CCCC3)cc2)[C@@H]1CO	5	-4	-3	5	-35
c1ccc(CSc2nnc(Cc3ccccc3)o2)cc1	.	-3	.	.	-31*
COc1ccccc1OCCn1cc(/C=N/NC(=O)c2ccncc2)c2ccccc21	2	13	-30	5	-28*
COc1ccc(-c2cn3c(C)c(C(=O)Nc4cccc(C)n4)sc3n2)cc1	2	-32	6	0	-30*
O=C(C[C@H]1CC[C@@H]2[C@H](COC[C@@H](O)CN2C(=O)c2cnccn2)O1)NCc1ccc(Oc2ccccc2)cc1	-1	9	-4	105*	-5
O=C(N[C@@H]1CC[C@@H](CCNS(=O)(=O)c2ccc(Cl)cc2)O[C@H]1CO)c1cccc(F)c1	8	3	-14	-3	-3
NC(=O)CC(NC(=O)Cc1cccc2ccccc12)c1ccc(N2CCC(N3CCCC3)CC2)c([N+](=O)[O-])c1 (stereo not given)	3	13	0	0	7
CCCN1C[C@@H](C)[C@H](OC)CN(C)C(=O)c2ccc(NC(=O)Nc3c(C)noc3C)cc2OC[C@H]1C	-1	3	-6	2	3
SMILES	PglD inh	RAD52 inh	RAD54 branch	Cneo AK release	rRNA inh HTS
CC12c3ccccc3C(c3ccccc31)C1C(=O)N(c3ccncc3)C(=O)C12 (stereo not given)	-4	-8	-15	0	-14
COc1ccc(S(=O)(=O)N[C@@H]2CC[C@H](CCn3cc(-c4ccccc4F)nn3)O[C@@H]2CO)cc1	1	3	-3	47	-9
COC(=O)c1ccc(C2C(Oc3ccccc3)C(=O)N2CCc2ccc(F)cc2)cc1 (stereo not given)	-2	-7	8	1	20
CCC(=O)N1CCC2(CC1)CN(C(=O)Nc1ccccc1F)[C@H](CO)c1c2c2ccc(OC)cc2n1C	.	.	.	.	-2
Cn1c(=O)c2c(-c3ccccc3)n(-c3ccccc3F)cc2n(C)c1=O	-3	-10	-3	0	-4
CC1=NN(C(N)=S)C(=O)C1N=Nc1c(Cl)cc([N+](=O)[O-])cc1Cl (stereo not given)	-5	-25	0	0	-26*
O=C(C[C@@H]1C=C[C@@H](NS(=O)(=O)c2ccc(F)cc2)[C@H](CO)O1)NC1CCCCC1	-3	3	-2	37	-1

Screens deposited in PubChem BioAssay by Broad Institute.
